We go through 23 compounds from ChEMBL document CHEMBL4715793 (J Med Chem, 2016).

Data set [1] is described as follows: Inhibition of NS5A in HCV genotype 1b infected in HuH7.5Lcu-Neo cells assessed as reduction in viral replication by luciferase reporter gene assay. It is filed as cell-based, Hepatitis C virus subtype 1b. To be noted: Hepatitis C virus.
Data set [2] can be described thus: Cytotoxicity against human Huh7.5 cells assessed as reduction in cell viability incubated for 72 hrs by MTT assay. It is filed as cell-based. Put shortly: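 Huh7.5 cells seeded at 3 × 10^4/cm2, grown 24 h, then exposed to compound for 72 h. Viability read by MTT assay. CC50 by Reed & Muench method, mean ± SD from three independent experiments.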
A short description of data set [3]: Selectivity index, ratio of CC50 for cytotoxicity against human Huh7.5 cells assessed as reduction in cell viability incubated for 72 hrs by MTT assay to EC50 for antiviral activity against HCV genotype 2a J6/JFH/JC1 infected in human Huh7.5 cells assessed as reduction in viral RNA levels measured after 72 hrs by qRT-PCR analysis. It is filed as toxicity, cell-based. To be noted: read-out: Ratio CC50/EC50.

A short description of data set [4]: Antiviral activity against HCV subtype 2a J6/JFH/JC1 infected in human Huh7.5 cells assessed as reduction in viral RNA levels measured after 72 hrs by qRT-PCR analysis. The following applies: Hepatitis C virus, J6/JFH/JC1, Huh7.5, 72 h.
Data set [5] has as its system Hepatitis C virus. In words: Antiviral activity against wild-type HCV J6/JFH/JC1 infected in human Huh7.5 cells assessed as inhibition of viral replication measured after 72 hrs by qRT-PCR analysis. It is filed as functional, organism-based, Hepacivirus hominis. To be noted: J6/JFH/JC1, Huh7.5, 72 h. Put shortly: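 Huh7.5 cells seeded at 3 × 10^4/cm2 and incubated 24 h. Infected with wild-type HCVcc stock (45 IU/cell) with compound or solvent control added at the same time. After 72 h, intracellular RNA measured by one-step qRT-PCR and core protein by Western blot. EC50 by Reed & Muench method, mean ± SD from three independent experiments.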

For data set [6], the system named is Hepatitis C virus. In words: Antiviral activity against HCV subgenomic replicon harboring I377-3'del.S infected in human GS4.3 cells assessed as inhibition of viral replication at 6.25 to 25 uM after 72 hrs by qRT-PCR analysis. It is filed as functional, organism-based. The following applies: Hepacivirus hominis, dose 6.25-25 µM. In short, it runs like this: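 GS4.3 cells (Huh7 carrying HCV subgenomic replicon I377-3′del.S) seeded at 3 × 10^4/cm2, after 24 h treated with compound or solvent control. After 72 h intracellular RNA extracted and replicon RNA measured by qRT-PCR. Cytotoxicity checked by MTT at 72 h.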

The subject of data set [7] is Hepatitis C virus. Nature of the data set: Antiviral activity against HCV J6/JFH/JC1 harboring A156T mutant infected in human Huh7.5 cells assessed as inhibition of viral replication measured after 72 hrs by qRT-PCR analysis. It is filed as functional, organism-based, Hepacivirus hominis. To be noted: J6/JFH/JC1, Huh7.5, 72 h.
The subject of data set [8] is Hepatitis C virus. Nature of the data set: Antiviral activity against HCV J6/JFH/JC1 harboring D168V mutant infected in human Huh7.5 cells assessed as inhibition of viral replication measured after 72 hrs by qRT-PCR analysis. The class given is functional, organism-based, Hepacivirus hominis. The following applies: J6/JFH/JC1, Huh7.5, 72 h.
Data set [9] can be described thus: Resistance ratio of EC50 for antiviral activity against HCV J6/JFH/JC1 harboring D168V mutant infected in human Huh7.5 cells to EC50 for antiviral activity against wild-type HCV J6/JFH/JC1 infected in human Huh7.5 cells. The class given is functional.
Data set [10] concerns Hepatitis C virus. In words: Antiviral activity against HCV J6/JFH/JC1 harboring S282T mutant infected in human Huh7.5 cells assessed as inhibition of viral replication measured after 72 hrs by qRT-PCR analysis. It is filed as functional, organism-based, Hepacivirus hominis. The following applies: J6/JFH/JC1, Huh7.5, 72 h.
The target of data set [11] is T1, Chondroitin sulfate N-acetylgalactosaminyltransferase 1 (Homo sapiens) (UniProt Q8TDX6).
T1 sequence (whole entry): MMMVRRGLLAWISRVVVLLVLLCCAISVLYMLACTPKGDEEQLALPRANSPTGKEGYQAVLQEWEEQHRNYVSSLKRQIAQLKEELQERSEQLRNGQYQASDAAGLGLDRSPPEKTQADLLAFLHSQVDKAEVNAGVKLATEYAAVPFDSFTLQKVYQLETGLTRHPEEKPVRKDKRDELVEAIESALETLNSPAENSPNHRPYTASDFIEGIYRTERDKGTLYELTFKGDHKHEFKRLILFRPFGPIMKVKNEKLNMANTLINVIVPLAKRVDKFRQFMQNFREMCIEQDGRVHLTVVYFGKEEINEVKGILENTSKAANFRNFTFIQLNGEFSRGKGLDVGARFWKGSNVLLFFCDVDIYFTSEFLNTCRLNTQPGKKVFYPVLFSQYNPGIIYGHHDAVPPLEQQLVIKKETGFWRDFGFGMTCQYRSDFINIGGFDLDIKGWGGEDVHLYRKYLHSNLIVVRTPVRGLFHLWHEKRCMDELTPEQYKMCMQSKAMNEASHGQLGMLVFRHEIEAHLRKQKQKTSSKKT
Nature of the data set: Destabilization of CSGalNacT-1 in human Huh7.5 cells assessed as down regulation of CSGalNacT-1 protein levels measured after 72 hrs by Western blot analysis. To be noted: dose 0.2-25 µM. It is filed as cell-based.

The source made the active and inactive calls. No cut-off for these calls is given here. Bounds are passed on as bounds.

In the case of `C/C=C/C[C@@H](C)[C@@H](O)[C@H]1C(=O)N[C@@H](CC)C(=O)N(C)[C@H](C)C(=O)N(CC)[C@@H](C(C)C)C(=O)N[C@@H](C(C)C)C(=O)N(C)[C@@H](CC(C)C)C(=O)N[C@@H](C)C(=O)N[C@H](C)C(=O)N(C)[C@@H](CC(C)C)C(=O)N(C)[C@@H](CC(C)C)C(=O)N(C)[C@@H](C(C)C)C(=O)N1C` [ALISPORIVIR], the EC50 in [1] is 0.0158 µM.

For `COc1cc(/C=C/c2ccccc2C)c(C(=O)O)c(O)c1CC=C(C)C`, the CC50 at 72 h in data set [2] worked out at 55.3 µM. Besides, the selectivity ratio at 72 h in data set [3] came out at 9. In addition, in data set [4], the concentration for a half-maximal effect (EC50) was found to be 5.92 µM.

Take `CC/C=C/c1cc(OC)c(CC=C(C)C)c(O)c1C(=O)OC`: the CC50 at 72 h in data set [2] worked out at 89.3 µM. In [3], the selectivity ratio at 72 h was determined as 4. In addition, in data set [4], the EC50 came out at 24.8 µM.

As to `COC(=O)c1c(CCc2ccccc2)cc(OC)c(CC=C(C)C)c1O`, the CC50 at 72 h in [2] was found to be 122 µM. In addition, the selectivity ratio at 72 h in data set [3] turned out to be 8. Also, the EC50 in [4] is 16.1 µM.

Turning to `COc1cc(/C=C(\C)c2ccccc2)c(C(=O)O)c(O)c1CC=C(C)C`, the half-maximal cytotoxic concentration (CC50) at 72 h in [2] worked out at 76.8 µM. For the same compound, the selectivity ratio at 72 h in [3] came to 45. Also, the concentration for a half-maximal effect (EC50) in data set [4] is 1.7 µM.

`COC(=O)N[C@H](C(=O)N1CCC[C@H]1c1ncc(-c2ccc(-c3ccc(-c4cnc([C@@H]5CCCN5C(=O)[C@@H](NC(=O)OC)C(C)C)[nH]4)cc3)cc2)[nH]1)C(C)C`: the EC50 in data set [5] came to 0.0177 nM.

For the compound `CCC[C@H](NC(=O)[C@@H]1[C@H]2CCC[C@H]2CN1C(=O)[C@@H](NC(=O)[C@@H](NC(=O)c1cnccn1)C1CCCCC1)C(C)(C)C)C(=O)C(=O)NC1CC1`, the result in data set [6] was Active. For the same compound, the CC50 at 72 h in data set [2] was found to be 44.9 µM. In addition, the EC50 is 0.62 µM in data set [7], 0.008 µM in [4] and 20 nM in data set [5]. Besides, in data set [3], the selectivity ratio at 72 h turned out to be 5700.

For `COc1cc(CCc2ccccc2)c(C(=O)O)c(O)c1CC=C(C)C` [AMORFRUTIN A], the CC50 at 72 h in [2] came to 59.4 µM. In addition, in [3], the selectivity ratio at 72 h came to 35. Besides, in [4], the EC50 was 1.68 µM.

Consider `COC(=O)c1c(/C=C/c2ccccc2)cc(OC)c(CC=C(C)C)c1O`, for which the CC50 at 72 h in [2] was over 200 µM. For the same compound, in data set [3], the selectivity ratio at 72 h is over 41. The EC50 in data set [4] worked out at 4.87 µM.

For the compound `COc1ccc2c(O[C@@H]3C[C@H]4C(=O)N[C@]5(C(=O)NS(=O)(=O)C6CC6)C[C@H]5/C=C\CCCCN(C)C(=O)[C@@H]4C3)cc(-c3nc(C(C)C)cs3)nc2c1C`, the EC50 came out at 0.93 µM in data set [8] and 40 nM in [5]. In addition, the “Ratio EC50” value in [9] turned out to be 23.3.

In the case of `COc1cc(/C=C/c2ccc(C)cc2)c(C(=O)O)c(O)c1CC=C(C)C`, the CC50 at 72 h in data set [2] is 82.9 µM. Besides, the selectivity ratio at 72 h in data set [3] turned out to be 13. In addition, in [4], the EC50 was 6.54 µM.

Consider `COc1cc(/C=C/c2ccc(F)cc2)c(C(=O)O)c(O)c1CC=C(C)C`, for which the CC50 at 72 h in [2] amounted to 69.2 µM. Besides, the selectivity ratio at 72 h in data set [3] turned out to be 46. Also, in data set [4], the EC50 was 1.49 µM.

Take `COc1cc(/C=C/c2ccc(O)cc2)c(C(=O)O)c(O)c1CC=C(C)C`: the CC50 at 72 h in data set [2] came to 16.1 µM. Moreover, the selectivity ratio at 72 h in [3] turned out to be 49. Also, in data set [4], the half-maximal effective concentration (EC50) came out at 0.33 µM.

On to `COc1cc(/C=C/c2ccccc2)cc(O)c1CC=C(C)C`, for which the cytotoxic concentration (CC50) at 72 h in [2] stood at 21.4 µM. For the same compound, in data set [3], the selectivity ratio at 72 h was 1.8. Besides, the concentration for a half-maximal effect (EC50) in [4] was 12 µM.

As to `COC(=O)c1c(/C=C(\C)c2ccccc2)cc(OC)c(CC=C(C)C)c1O`, the CC50 at 72 h in [2] worked out at 102 µM. In data set [3], the selectivity ratio at 72 h amounted to 35. Also, the EC50 in data set [4] was determined as 2.89 µM.

Consider `COc1cc(/C=C/C=C/c2ccccc2)c(C(=O)O)c(O)c1CC=C(C)C`, for which the CC50 at 72 h in data set [2] amounted to 96.9 µM. Also, the selectivity ratio at 72 h in [3] was found to be 7. In addition, the EC50 in [4] amounted to 13.4 µM.

Take `CC(C)OC(=O)[C@H](C)N[P@](=O)(OC[C@H]1O[C@@H](n2ccc(=O)[nH]c2=O)[C@](C)(F)[C@@H]1O)Oc1ccccc1` [SOFOSBUVIR]: in data set [10], the EC50 came out at 0.29 µM.

With `CC/C=C/c1cc(OC)c(CC=C(C)C)c(O)c1C(=O)O`, the cytotoxic concentration (CC50) at 72 h in data set [2] came out at 72.9 µM. Further, in data set [3], the selectivity ratio at 72 h was found to be 71. Also, the EC50 in data set [4] is 1.02 µM.

For the compound `COc1cc(/C=C/c2cccc(C)c2)c(C(=O)O)c(O)c1CC=C(C)C`, the CC50 at 72 h in data set [2] is 82.5 µM. Moreover, in data set [3], the selectivity ratio at 72 h stood at 42. In addition, the EC50 in data set [4] was 1.95 µM.

Consider `CCOC(=O)c1c(/C=C/c2ccccc2)cc(OC)c(CC=C(C)C)c1O`, for which the 50% cytotoxic concentration (CC50) at 72 h in [2] amounted to 195 µM. Further, in data set [3], the selectivity ratio at 72 h was determined as 47. Moreover, the EC50 in data set [4] was 4.13 µM.

Turning to `COc1cc(/C=C/c2cccs2)c(C(=O)O)c(O)c1CC=C(C)C`, the CC50 at 72 h in [2] was 83 µM. The selectivity ratio at 72 h in data set [3] was determined as 22. The EC50 in data set [4] was found to be 3.7 µM.

As for `COC(=O)c1c(O)cc(OC)cc1/C=C/c1ccccc1`, the Activity entry in data set [11] was “Dose-dependent effect”.

Take `COc1cc(/C=C/c2ccccc2Cl)c(C(=O)O)c(O)c1CC=C(C)C`: in [2], the 50% cytotoxic concentration (CC50) at 72 h was 39.5 µM. In data set [3], the selectivity ratio at 72 h is 39. In data set [4], the 50% effective concentration (EC50) stood at 1.03 µM.
